In brackets after ≈: the same amount, converted by molar mass.
Assays:
[1] = system: Listeria monocytogenes; assay: Antibacterial activity against Listeria monocytogenes NCTC 7973 treated for 24 hrs followed by sub-cultivated for 72 hrs by micro dilution method; assay type: functional
How it was run: (§1)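 2 µl from each well was serially subcultured into 100 µl fresh broth per well and incubated a further 72 h. MBC is the lowest concentration with no visible growth, taken as 99.5% killing of the original inoculum. Streptomycin and ampicillin were the positive controls.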

[2] = system: Salmonella typhimurium; assay: Antibacterial activity against Salmonella Typhimurium ATCC 13311 treated for 24 hrs followed by sub-cultivated for 72 hrs by micro dilution method; assay type: functional, Salmonella enterica subsp. enterica serovar Typhimurium; details: Salmonella enterica; how it was run: as §1
[3] = system: Trichoderma viride; assay: Antifungal activity against Trichoderma viride IAM 5061 treated for 72 hrs followed by sub-cultivated for 5 days by serial dilution method; assay type: functional
How it was run: (§2)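 MFC obtained after the 72 h, 28 °C malt-broth microdilution (spore inoculum about 1.0 × 10^5 per well, compounds from 1 mg/ml DMSO). 2 µl was serially subcultured into 100 µl broth per well and incubated a further 5 days at 28 °C. MFC is the lowest concentration with no visible growth, taken as 99.5% killing of the original inoculum.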

[4] = system: Escherichia coli; assay: Antibacterial activity against Escherichia coli ATCC 35210 treated for 24 hrs followed by sub-cultivated for 72 hrs by micro dilution method; assay type: functional; how it was run: as §1
[5] = system: Aspergillus fumigatus; assay: Antifungal activity against Aspergillus fumigatus human isolate after 72 hrs by serial dilution method; assay type: functional
How it was run: (§3)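 Modified microdilution MIC. Spores were washed from malt agar cultures with sterile 0.85% saline containing 0.1% Tween 80 and adjusted to about 1.0 × 10^5 per 100 µl well in malt broth. Compounds were dissolved in DMSO (1 mg/ml). Plates incubated 72 h at 28 °C. MIC is the lowest concentration with no visible growth under a binocular microscope. Bifonazole and ketoconazole were the references.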

[6] = system: Enterobacter cloacae; assay: Antibacterial activity against Enterobacter cloacae human isolate after 24 hrs by micro dilution method; assay type: functional
How it was run: (§4)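 Microdilution MIC in 96-well plates. Bacterial suspensions adjusted in sterile saline to 1.0 × 10^5 CFU/ml, giving 1.0 × 10^4 cfu per well in LB broth. Compounds tested at up to 1 mg/ml. Plates incubated 24 h. MIC taken as the lowest concentration with no visible growth under a binocular microscope. OD at 655 nm was also read against a blank and the positive control. Streptomycin and ampicillin were the positive controls.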

[7] = system: Aspergillus flavus; assay: Antifungal activity against Aspergillus flavus ATCC 9643 after 72 hrs by serial dilution method; assay type: functional; details: ATCC 9643, 72 h; how it was run: as §3
[8] = system: Bacillus cereus; assay: Antibacterial activity against Bacillus cereus clinical isolate treated for 24 hrs followed by sub-cultivated for 72 hrs by micro dilution method; assay type: functional; how it was run: as §1
[9] = system: Penicillium ochrochloron; assay: Antifungal activity against Penicillium ochrochloron ATCC 9112 after 72 hrs by serial dilution method; assay type: functional; details: ATCC 9112, 72 h; how it was run: as §3
[10] = system: Listeria monocytogenes; assay: Antibacterial activity against Listeria monocytogenes NCTC 7973 after 24 hrs by micro dilution method; assay type: functional; details: NCTC 7973, 24 h; how it was run: as §4
[11] = system: Micrococcus flavus; assay: Antibacterial activity against Micrococcus flavus ATCC 10240 after 24 hrs by micro dilution method; assay type: functional; details: ATCC 10240, 24 h; how it was run: as §4
[12] = system: Penicillium ochrochloron; assay: Antifungal activity against Penicillium ochrochloron ATCC 9112 treated for 72 hrs followed by sub-cultivated for 5 days by serial dilution method; assay type: functional; how it was run: as §2
[13] = system: Fulvia fulva; assay: Antifungal activity against Fulvia fulva treated for 72 hrs followed by sub-cultivated for 5 days by serial dilution method; assay type: functional; how it was run: as §2
[14] = system: Talaromyces funiculosus; assay: Antifungal activity against Penicillium funiculosum ATCC 36839 treated for 72 hrs followed by sub-cultivated for 5 days by serial dilution method; assay type: functional; how it was run: as §2
[15] = system: Aspergillus flavus; assay: Antifungal activity against Aspergillus flavus ATCC 9643 treated for 72 hrs followed by sub-cultivated for 5 days by serial dilution method; assay type: functional; how it was run: as §2
[16] = system: Aspergillus versicolor; assay: Antifungal activity against Aspergillus versicolor ATCC 11730 treated for 72 hrs followed by sub-cultivated for 5 days by serial dilution method; assay type: functional; how it was run: as §2
[17] = system: Fulvia fulva; assay: Antifungal activity against Fulvia fulva after 72 hrs by serial dilution method; assay type: functional; how it was run: as §3
[18] = system: Talaromyces funiculosus; assay: Antifungal activity against Penicillium funiculosum ATCC 36839 after 72 hrs by serial dilution method; assay type: functional; details: ATCC 36839, 72 h; how it was run: as §3
[19] = system: Bacillus cereus; assay: Antibacterial activity against Bacillus cereus clinical isolate after 24 hrs by micro dilution method; assay type: functional; how it was run: as §4
[20] = system: Micrococcus flavus; assay: Antibacterial activity against Micrococcus flavus ATCC 10240 treated for 24 hrs followed by sub-cultivated for 72 hrs by micro dilution method; assay type: functional; how it was run: as §1
[21] = system: Pseudomonas aeruginosa; assay: Antibacterial activity against Pseudomonas aeruginosa ATCC 27853 treated for 24 hrs followed by sub-cultivated for 72 hrs by micro dilution method; assay type: functional; how it was run: as §1
[22] = system: Staphylococcus aureus; assay: Antibacterial activity against Staphylococcus aureus ATCC 6538 treated for 24 hrs followed by sub-cultivated for 72 hrs by micro dilution method; assay type: functional; how it was run: as §1
[23] = system: Aspergillus fumigatus; assay: Antifungal activity against Aspergillus fumigatus human isolate treated for 72 hrs followed by sub-cultivated for 5 days by serial dilution method; assay type: functional; how it was run: as §2
[24] = system: Pseudomonas aeruginosa; assay: Antibacterial activity against Pseudomonas aeruginosa ATCC 27853 after 24 hrs by micro dilution method; assay type: functional; details: ATCC 27853, 24 h; how it was run: as §4
[25] = system: Escherichia coli; assay: Antibacterial activity against Escherichia coli ATCC 35210 after 24 hrs by micro dilution method; assay type: functional; details: ATCC 35210, 24 h; how it was run: as §4
[26] = system: Aspergillus niger; assay: Antifungal activity against Aspergillus niger ATCC 6275 treated for 72 hrs followed by sub-cultivated for 5 days by serial dilution method; assay type: functional; how it was run: as §2
[27] = system: Staphylococcus aureus; assay: Antibacterial activity against Staphylococcus aureus ATCC 6538 after 24 hrs by micro dilution method; assay type: functional; details: ATCC 6538, 24 h; how it was run: as §4
[28] = system: Trichoderma viride; assay: Antifungal activity against Trichoderma viride IAM 5061 after 72 hrs by serial dilution method; assay type: functional; details: IAM 5061, 72 h; how it was run: as §3
[29] = system: Aspergillus niger; assay: Antifungal activity against Aspergillus niger ATCC 6275 after 72 hrs by serial dilution method; assay type: functional; details: ATCC 6275, 72 h; how it was run: as §3
[30] = system: Salmonella typhimurium; assay: Antibacterial activity against Salmonella Typhimurium ATCC 13311 after 24 hrs by micro dilution method; assay type: functional, Salmonella enterica subsp. enterica serovar Typhimurium; details: Salmonella enterica, ATCC 13311, 24 h; how it was run: as §4
[31] = system: Aspergillus versicolor; assay: Antifungal activity against Aspergillus versicolor ATCC 11730 after 72 hrs by serial dilution method; assay type: functional; details: ATCC 11730, 72 h; how it was run: as §3
[32] = system: Enterobacter cloacae; assay: Antibacterial activity against Enterobacter cloacae human isolate treated for 24 hrs followed by sub-cultivated for 72 hrs by micro dilution method; assay type: functional; how it was run: as §1

Structure (SMILES) | MBC [1] [µM] | MBC [2] [µM] | MFC [3] [µM] | MBC [4] [µM] | MIC [5] [µM] | MIC [6] [µM] | MIC [7] [µM] | MBC [8] [µM] | MIC [9] [µM] | MIC [10] [µM] | MIC [11] [µM] | MFC [12] [µM] | MFC [13] [µM] | MFC [14] [µM] | MFC [15] [µM] | MFC [16] [µM] | MIC [17] [µM] | MIC [18] [µM] | MIC [19] [µM] | MBC [20] [µM] | further results
CCCCNc1nnc(Cc2cc(OC)c(OC)cc2S(=O)(=O)N(C)C)s1 | 480 (≈ 199 µg/mL) | 240 (≈ 99.5 µg/mL) | 120 (≈ 49.7 µg/mL) | 480 (≈ 199 µg/mL) | 120 (≈ 49.7 µg/mL) | 240 (≈ 99.5 µg/mL) | 120 (≈ 49.7 µg/mL) | 240 (≈ 99.5 µg/mL) | 120 (≈ 49.7 µg/mL) | 240 (≈ 99.5 µg/mL) | 240 (≈ 99.5 µg/mL) | 240 (≈ 99.5 µg/mL) | 120 (≈ 49.7 µg/mL) | 240 (≈ 99.5 µg/mL) | 240 (≈ 99.5 µg/mL) | 240 (≈ 99.5 µg/mL) | 60 (≈ 24.9 µg/mL) | 120 (≈ 49.7 µg/mL) | 240 (≈ 99.5 µg/mL) | 480 (≈ 199 µg/mL) | MBC [21]: 480 µM (≈ 199 µg/mL); MBC [22]: 480 µM (≈ 199 µg/mL); MFC [23]: 240 µM (≈ 99.5 µg/mL); MIC [24]: 480 µM (≈ 199 µg/mL); MIC [25]: 480 µM (≈ 199 µg/mL); MFC [26]: 120 µM (≈ 49.7 µg/mL); MIC [27]: 480 µM (≈ 199 µg/mL); MIC [28]: 60 µM (≈ 24.9 µg/mL); MIC [29]: 60 µM (≈ 24.9 µg/mL); MIC [30]: 240 µM (≈ 99.5 µg/mL); MIC [31]: 120 µM (≈ 49.7 µg/mL); MBC [32]: 240 µM (≈ 99.5 µg/mL)
CNc1nnc(Cc2cc(OC)c(OC)cc2S(=O)(=O)N(C)C)o1 | 420 (≈ 150 µg/mL) | 420 (≈ 150 µg/mL) | 140 (≈ 49.9 µg/mL) | 420 (≈ 150 µg/mL) | 140 (≈ 49.9 µg/mL) | 700 (≈ 249 µg/mL) | 140 (≈ 49.9 µg/mL) | 280 (≈ 99.8 µg/mL) | 140 (≈ 49.9 µg/mL) | 420 (≈ 150 µg/mL) | 560 (≈ 200 µg/mL) | 450 (≈ 160 µg/mL) | 450 (≈ 160 µg/mL) | 280 (≈ 99.8 µg/mL) | 450 (≈ 160 µg/mL) | 450 (≈ 160 µg/mL) | 280 (≈ 99.8 µg/mL) | 140 (≈ 49.9 µg/mL) | 280 (≈ 99.8 µg/mL) | 840 (≈ 299 µg/mL) | MBC [21]: 560 µM (≈ 200 µg/mL); MBC [22]: 280 µM (≈ 99.8 µg/mL); MFC [23]: 280 µM (≈ 99.8 µg/mL); MIC [24]: 420 µM (≈ 150 µg/mL); MIC [25]: 280 µM (≈ 99.8 µg/mL); MFC [26]: 450 µM (≈ 160 µg/mL); MIC [27]: 280 µM (≈ 99.8 µg/mL); MIC [28]: 30 µM (≈ 10.7 µg/mL); MIC [29]: 140 µM (≈ 49.9 µg/mL); MIC [30]: 420 µM (≈ 150 µg/mL); MIC [31]: 140 µM (≈ 49.9 µg/mL); MBC [32]: 840 µM (≈ 299 µg/mL)
